Laboratory results as given in ChEMBL document CHEMBL3351871, “Potent, long-acting cyclopentane-1,3-Dione thromboxane (A2)-receptor antagonists” (ACS Med Chem Lett, 2014).
Active and inactive are the calls of the source. The calls are words filed in the database; no cut-off is given here.

Legend:
[1] = target: T1, Thromboxane A2 receptor (Homo sapiens, UniProt P21731); experiment: Antagonist activity against human thromboxane A2 receptor alpha expressed in QBI-HEK293A cells assessed as reduction in I-BOP-induced inositol monophosphate production incubated for 15 to 60 mins before I-BOP addition by HTRF assay; assay type: functional, cell-based, HEK293-A
T1 sequence (P21731 whole entry): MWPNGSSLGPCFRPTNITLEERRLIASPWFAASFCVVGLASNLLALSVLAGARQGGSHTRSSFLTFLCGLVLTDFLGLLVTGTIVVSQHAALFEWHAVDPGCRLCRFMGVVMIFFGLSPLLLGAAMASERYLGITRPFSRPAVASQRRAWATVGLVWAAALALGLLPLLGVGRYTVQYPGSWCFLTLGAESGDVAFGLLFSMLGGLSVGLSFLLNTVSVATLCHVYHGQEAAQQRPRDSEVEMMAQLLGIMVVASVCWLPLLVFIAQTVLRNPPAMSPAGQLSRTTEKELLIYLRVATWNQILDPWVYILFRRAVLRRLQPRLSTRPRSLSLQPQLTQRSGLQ
Method in brief: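 Stably transfected HEK-293 cells expressing human TP receptor α preincubated 15 min with a range of antagonist concentrations, then stimulated with agonist I-BOP at 0.2 nM. IP1 (metabolite of IP3) quantified after a further 1 h as the activation read-out. IC50 from concentration–response curves; mean and SD of one or more assays run in triplicate.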

[2] = target: T2, Thromboxane A2 receptor (Homo sapiens) (UniProt P21731); experiment: (§1) Irreversible antagonist activity against human thromboxane A2 receptor alpha expressed in QBI-HEK293A cells assessed as reduction in I-BOP-induced inositol monophosphate production at 1 uM incubated for 15 to 60 mins before I-BOP addition and measured after 6 consecutive drug washout by HTRF assay; assay type: functional, cell-based; conditions: HEK293-A
T2 sequence (whole entry): T1 sequence (P21731 whole entry)
Method in brief: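 Washout variant: hTP cells preincubated 15 min with compound (1 μM; 10 μM for some), then 6 consecutive wash cycles of ~50-fold dilution each before 0.8 nM I-BOP. Relative IP1 determined. Controls received I-BOP alone or no treatment; ANOVA with Dunnett's test against the +I-BOP condition.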

[3] = target: T2, Thromboxane A2 receptor (Homo sapiens); experiment: Reversible antagonist activity against human thromboxane A2 receptor alpha expressed in QBI-HEK293A cells assessed as reduction in I-BOP-induced inositol monophosphate production at 1 uM incubated for 15 to 60 mins before I-BOP addition and measured after 4 consecutive drug washout by HTRF assay; assay type: functional, cell-based; conditions: HEK293-A
Method in brief: (§2)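 TP receptor α HEK-293 cells given 1 μM compound for 15 or 60 min, then four consecutive wash cycles, each about 50-fold dilution and separated by 15 min equilibration, before 0.8 nM I-BOP. IP1 then measured. Controls received I-BOP alone or no treatment; ANOVA with Dunnett's test against the […] at each time.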

[4] = target: T2, Thromboxane A2 receptor (Homo sapiens); experiment: as §1, with “uM at 4 degC” for “uM”; assay type: functional, cell-based; conditions: HEK293-A
Method in brief: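 Six-wash washout protocol (each wash ~50-fold dilution) run at 4 °C to suppress endocytosis and receptor trafficking. Human TP receptor-expressing cells, then I-BOP stimulation and IP1 read-out.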

[5] = system: Plasma; experiment: Stability in CD1 mouse plasma at 1 uM after 1 hr at 37 degC by UPLC-ESI-MS/MS method; assay type: ADME, cell-free
Method in brief: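 Free compound concentration followed during 1 h incubation in plasma.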

[6] = target: T3, Prostaglandin E2 receptor EP1 subtype (Homo sapiens) (UniProt P34995); experiment: Antagonist activity against human EP1 receptor expressed in QBI-HEK293A cells assessed as reduction in 17-PGE2-induced inositol monophosphate production at 1 uM incubated for 15 to 60 mins before […] addition by HTRF assay; assay type: functional, cell-based; conditions: HEK293-A
T3 sequence (whole entry): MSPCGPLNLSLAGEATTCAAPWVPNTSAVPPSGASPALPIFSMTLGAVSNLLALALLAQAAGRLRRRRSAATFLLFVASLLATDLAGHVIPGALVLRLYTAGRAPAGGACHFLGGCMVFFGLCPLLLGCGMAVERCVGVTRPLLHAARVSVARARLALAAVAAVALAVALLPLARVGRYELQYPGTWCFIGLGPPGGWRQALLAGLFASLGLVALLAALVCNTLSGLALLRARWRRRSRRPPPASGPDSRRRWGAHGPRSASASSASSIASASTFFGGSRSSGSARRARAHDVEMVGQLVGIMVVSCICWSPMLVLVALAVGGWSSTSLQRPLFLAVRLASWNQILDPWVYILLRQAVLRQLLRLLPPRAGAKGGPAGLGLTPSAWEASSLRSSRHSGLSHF

[7] = target: T2, Thromboxane A2 receptor (Homo sapiens); experiment: Irreversible antagonist activity against human thromboxane A2 receptor alpha expressed in QBI-HEK293A cells assessed as reduction in I-BOP-induced inositol monophosphate production at 1 uM incubated for 15 to 60 mins before I-BOP addition and measured after 4 consecutive drug washout by HTRF assay; assay type: functional, cell-based; conditions: HEK293-A; method in brief: as §2
[8] = target: T2, Thromboxane A2 receptor (Homo sapiens); experiment: Antagonist activity against human thromboxane A2 receptor alpha expressed in QBI-HEK293A cells assessed as reduction in I-BOP-induced inositol monophosphate production at 1 uM incubated for 15 to 60 mins before I-BOP addition by HTRF assay; assay type: functional, cell-based; conditions: HEK293-A
Method in brief: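 hTP-expressing HEK-293 cells exposed to 1 μM antagonist for 15 or 60 min, then 0.8 nM I-BOP added without washing. Relative IP1 levels measured. Controls received I-BOP alone or no treatment.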

[9] = Stability in presence of 10 mM glutathione in pH 7.0 aqueous buffer after 3 hrs; assay type: physicochemical; conditions: pH 7, 3 h
Method in brief: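 Equimolar glutathione and CPD derivative, each at 10 mM, incubated in aqueous buffer at pH 7 for 3 h. Consumption of the starting dione monitored.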

[10] = target: T2, Thromboxane A2 receptor (Homo sapiens); conditions: HEK293-A, 1 uM

Row | SMILES | IC50 [1] [nM] | inhibition [2] | inhibition [3] | other results
1 | O=C1C(c2ccccc2)=C(O)CC1Cc1cccc(CCNS(=O)(=O)c2ccc(Cl)cc2)c1 (racemic) [listing 1 of 2 here] | 59 |  |  | 
2 | O=C1C(c2ccccc2)=C(O)CC1Cc1cccc(CCNS(=O)(=O)c2ccc(Cl)cc2)c1 (single isomer, unassigned; (+)) |  | Active |  | 
3 | O=C1C(C2CCCCC2)=C(O)CC1Cc1cccc(CCNS(=O)(=O)c2ccc(Cl)cc2)c1 (centres undefined) | 892 |  | Active | 
4 | O=C1C(Cc2ccccc2)=C(O)CC1Cc1cccc2c1CCC(NS(=O)(=O)c1ccc(Cl)cc1)C2 (centres undefined) | 29.2 | Active |  | 
5 | O=C1C(c2ccccc2)=C(O)CC1Cc1cccc2c1CCC(NS(=O)(=O)c1ccc(Cl)cc1)C2 (centres undefined) | 3.9 | Active |  | 
6 | O=C1C(c2ccccc2)=C(O)CC1Cc1cccc(CCNS(=O)(=O)c2ccc(Cl)cc2)c1 (racemic) [listing 2 of 2 here] |  | Active |  | 
7 | Cc1cccc(C)c1C1=C(O)CC(Cc2cccc3c2CCC(NS(=O)(=O)c2ccc(Cl)cc2)C3)C1=O (centres undefined) | 0.015 | Active |  | inhibition [4]: Active; Stability [5]: Stable; inhibition [6]: inactive; inhibition [7]: Active; inhibition [8]: Active
8 | O=C1C(c2ccc(F)cc2)=C(O)CC1Cc1cccc2c1CCC(NS(=O)(=O)c1ccc(Cl)cc1)C2 (centres undefined) | 6.5 | Active |  | 
9 | Cc1cccc(C)c1C1=C(O)CC(Cc2cccc3c2CCCC3)C1=O (centres undefined) | 891 |  | Active | 
10 | Cc1cccc(C)c1C1C(=O)CCC1=O |  |  |  | Stability [9]: Stable
11 | Cc1ccc2c(c1CCC(=O)O)CC[C@@H](NS(=O)(=O)c1ccc(Cl)cc1)C2 [TERUTROBAN] | 16.4 |  |  | 
12 | O=C(O)Cc1cccc2c1CCC(NS(=O)(=O)c1ccc(Cl)cc1)C2 (centres undefined) | 10.7 |  | Active | inhibition [10]: Active; inhibition [8]: Active
13 | COc1ccc(C2=C(O)CC(Cc3cccc4c3CCC(NS(=O)(=O)c3ccc(Cl)cc3)C4)C2=O)cc1 (centres undefined) | 0.052 |  |  | inhibition [7]: Active; inhibition [8]: Active
14 | O=C(O)CCc1cccc(CCNS(=O)(=O)c2ccc(Cl)cc2)c1 |  |  | Active | 
15 | Cc1cccc(C)c1C1=C(OCC(C)C)CC(Cc2cccc3c2CCC(NS(=O)(=O)c2ccc(Cl)cc2)C3)C1=O (centres undefined) | 2760 |  |  | 
16 | CC1=C(O)CC(Cc2cccc3c2CCC(NS(=O)(=O)c2ccc(Cl)cc2)C3)C1=O (centres undefined) | 11.2 |  | Active | inhibition [8]: Active
